TRPC4 block – inhibitors of mouse TRPC4 channel, primary screen, Fluo4 calcium, HEK293 TRPC4beta/mu-opioid cells; 0.39% of 300,000 active; DAMGO-evoked Fluo4 calcium flux; active compounds read low; Short transient receptor potential channel 4 (Mus musculus), Q9QUQ5; B-score at 10 µM;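 active means B-score over 3 SD under the library average, no early fluorescence shift, positive overall ratio signal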
Target sequence (Q9QUQ5 whole entry, looked up): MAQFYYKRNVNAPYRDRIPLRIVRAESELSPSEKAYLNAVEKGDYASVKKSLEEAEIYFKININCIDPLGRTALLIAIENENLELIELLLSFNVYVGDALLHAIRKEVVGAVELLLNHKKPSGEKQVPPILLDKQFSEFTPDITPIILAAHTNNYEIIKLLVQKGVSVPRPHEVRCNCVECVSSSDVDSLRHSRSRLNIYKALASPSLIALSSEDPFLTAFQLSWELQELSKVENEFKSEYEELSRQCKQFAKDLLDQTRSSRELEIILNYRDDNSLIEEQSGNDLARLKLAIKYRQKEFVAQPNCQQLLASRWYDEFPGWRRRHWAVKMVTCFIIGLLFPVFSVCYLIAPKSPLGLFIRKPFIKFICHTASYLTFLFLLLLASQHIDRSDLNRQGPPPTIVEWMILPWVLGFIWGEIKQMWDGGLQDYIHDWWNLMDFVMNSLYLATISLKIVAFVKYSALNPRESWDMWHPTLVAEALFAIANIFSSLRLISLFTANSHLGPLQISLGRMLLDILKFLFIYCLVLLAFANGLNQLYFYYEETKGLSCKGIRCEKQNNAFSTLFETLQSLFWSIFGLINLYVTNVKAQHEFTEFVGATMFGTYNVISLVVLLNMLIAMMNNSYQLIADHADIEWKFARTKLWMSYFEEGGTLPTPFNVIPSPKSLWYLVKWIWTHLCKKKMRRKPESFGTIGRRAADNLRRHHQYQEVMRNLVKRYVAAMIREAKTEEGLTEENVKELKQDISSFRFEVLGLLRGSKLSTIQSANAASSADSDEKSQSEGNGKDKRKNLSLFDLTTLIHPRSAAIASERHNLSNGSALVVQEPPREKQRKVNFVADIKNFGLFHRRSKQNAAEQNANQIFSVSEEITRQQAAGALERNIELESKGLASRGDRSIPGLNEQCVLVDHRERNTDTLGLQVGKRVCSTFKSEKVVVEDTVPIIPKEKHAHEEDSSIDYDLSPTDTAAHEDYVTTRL
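System: stable TRPC4beta/mu-opioid receptor HEK293 cells; Dosing: single-point compound dosing; Measured by: Fluo4 Ca2+ flux fluorescence; Read-out basis: per-well B score of integrated baseline-normalized Fluo4 ratio.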
TRPC4 act – activators of mouse TRPC4 channel, primary screen, Fluo4 calcium, HEK293 TRPC4beta/mu-opioid cells; Short transient receptor potential channel 4 (Mus musculus), Q9QUQ5; Fluo4 calcium fluorescence; active compounds read high; B-score at 10 µM; 0.49% of 310,000 active; AID 2237, 2010;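 active means B-score above 5 SD of library B-scores, and initial fluorescence ratio not above library mean plus 5 SD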;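 further: positive B-score marks a calcium rise read as TRPC4 activation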
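Material: TRPC4beta and mu-opioid receptor HEK293 stable cells | Incubation: 45 min room-temperature Fluo4 loading, 110 s read | Detection: Kinetic Fluo4 calcium fluorescence | Measure: Integrated baseline-normalised fluorescence ratio, converted to per-well B score | Benchmarks: Low control buffer alone, high control maximal DAMGO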
TRPC6 activator – mouse TRPC6 channel activators, primary screen, cell-based, HEK293, membrane potential dye | B-score at 10 µM | 0.13% of 310,000 active | HEK293-TRPC6 membrane potential dye fluorescence; active compounds read high;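 active means B-score of the integrated fluorescence ratio above library mean plus 3 SD, and starting fluorescence ratio within library mean plus 5 SD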;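 further: higher score means more depolarization so channel activation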
TRPC6 inhibitor – mouse TRPC6 channel inhibitors, primary screen, cell-based, HEK293, membrane potential dye | ACh-evoked depolarization; active compounds read low | 1.1% of 310,000 active | Short transient receptor potential channel 6 (Mus musculus), Q61143 | B-score at 10 µM;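 active means B-score under library mean minus 3 SD, initial fluorescence not abnormally high, positive integrated signal ratio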;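 further: B-score derived from integrated fluorescence ratio over the kinetic read; more negative B-score means stronger inhibition of depolarization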
DNA FID counter – compounds displacing fluorescent DNA intercalator, primary screen, artefact control for HCV NS3 helicase inhibitor project, biochemical, FID fluorescence; 0.17% of 290,000 active; AID 1845, 2009; DNA fluorescent intercalator displacement; inhibition, % at 7.9 µM; in the data active means inhibition above about 37%;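 further: 0% = vehicle and 100% = reference compound; higher means more ethidium bromide displaced from hairpin DNA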
TRPC4 potent – positive allosteric modulators of TRPC4, primary screen, cell-based, mouse TRPC4beta, HEK293 mu-opioid, Fluo-4 calcium | Short transient receptor potential channel 4 (Mus musculus), Q9QUQ5 | DAMGO EC20, Fluo-4 Ca2+ flux; active compounds read high | B-score at 10 µM | 0.42% of 310,000 active;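 active means B-score of calcium response area above 5 SD of library B-scores, with initial fluorescence ratio within 5 SD of library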;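 further: B-score of integrated fluorescence ratio over time as area under calcium response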
* = called active by the depositor; i = inactive; / = not tested or not shown. A selection: hits, their analogues and other compounds. The true share with any hit is near 2.3%.

SMILES	TRPC4 block	TRPC4 act	TRPC6 activator	TRPC6 inhibitor	DNA FID counter	TRPC4 potent
CCOC(=O)CC(NC(=O)CCS(=O)(=O)c1ccc2c(c1)n(C)c(=O)c(=O)n2C)c1ccc(C)cc1 (configuration not stated)	i	i	i	i	-21	i
CCCn1c(N2CCN(C(=O)/C=C/C(=O)O)CC2)nc2ccccc21	i	57*	i	i	1	i
COc1ccc2cc1Oc1ccc(cc1)CC1c3c(cc(OC)c4c3Oc3cc5c(cc3O4)CCNC5C2)CCN1C (configuration not stated)	i	i	i	i	81*	i
Cc1cc(NC(=O)C2CC(=O)N(c3ccccc3Cl)C2)no1 (configuration not stated)	i	i	i	i	-3	i
O=C(NCCCN1CCOCC1)c1ccc(CSc2ccc(Cl)cc2)cc1	i	i	i	i	38*	i
CCCNCC1C(Oc2ccc(Cl)cc2Cl)C(=O)N1c1cccc(C)c1C (configuration not stated)	i	i	i	i	35	i
COc1ccc(CCNC(=O)[C@H](CC(C)C)NC(=O)N2CCn3c2nc2ccccc23)cc1OC	i	i	i	i	-56	i
Cc1ccc(C(=O)Nc2cccc(NC(=O)c3ccc(C)o3)n2)o1	i	i	i	i	-18	i
COc1ccc(/C=N/NC(=O)c2ccc3c(c2)OCO3)c(C(=O)O)c1OC	i	i	i	i	-1	i
CCOCCCn1c(=S)[nH]c2cc(C(=O)NCCCN(CC)CC)ccc2c1=O	i	i	i	i	8	24*
CCc1nnc(NC(=O)CSCc2cc(=O)n3nc(C)sc3n2)s1	i	i	i	i	-4	i
Cc1cccc(C)c1-n1cccc1/C=C1\SC(=S)N(c2cccc(C(=O)O)c2)C1=O	-7*	i	i	i	-11	i
CCn1c(N2CCN(Cc3ccc([N+](=O)[O-])cc3)CC2)nc2ccccc21	i	124*	i	i	-10	12*
O=C(NC(=S)NNC(=O)c1cccs1)c1ccccc1	i	82*	i	i	-6	i
Cc1ccc(C(=O)N2CCCC(C(=O)c3ccc(Cl)cc3C)C2)cn1 (configuration not stated)	i	i	i	i	-37	i
CCCOc1ccc(/C=N/NC(=O)c2ccc3c(c2)OCO3)c(OCCC)c1	i	i	i	i	-24	i
C=CCNCCCOc1ccc(Cl)cc1Br	i	i	i	i	4	16*
COc1cc(CN2CCCC(C(=O)N3CCc4ccccc4C3)C2)cc(OC)c1OC (configuration not stated)	i	55*	i	i	9	i
O=C(NNC(=S)Nc1ccccc1)c1cccs1	i	i	i	i	0	i
COc1ccc(OC)c(N/C(N)=N/c2nc(C)cc(C)n2)c1	i	i	i	i	-5	i
CCN1CCN(c2ccc(S(=O)(=O)N3CCCCC3)cc2NC(=O)c2cccc(F)c2)CC1	i	i	i	i	/	17*
COc1ccc(OC)c(S(=O)(=O)NCC(c2ccco2)S(=O)(=O)c2ccccc2)c1 (configuration not stated)	i	i	i	i	/	i
CCOC(=O)c1oc2ccc(OC)cc2c1NC(=O)CN1CCN(C)CC1	i	88*	i	i	9	i
CCCN(CCC)CCCNC(=O)c1cn(CC)c2ccc(S(=O)(=O)N3CCc4ccccc4C3)cc2c1=O	i	i	i	i	30	i
CCCOc1ccc(C(=O)NNC(=S)NC(=O)c2ccco2)cc1	i	217*	i	i	-17	i
SMILES	TRPC4 block	TRPC4 act	TRPC6 activator	TRPC6 inhibitor	DNA FID counter	TRPC4 potent
Cc1ccc(C2(O)CN(c3ccccc3)C3=[N+]2CCS3)cc1 (configuration not stated)	-7*	43*	i	i	-7	i
CCn1c(N2CCN(S(=O)(=O)c3ccc(F)cc3)CC2)nc2ccccc21	i	i	i	i	-4	i
Cc1ccc(C(=O)N2CCN(c3ncnc4c(C)csc34)CC2)cc1	i	i	i	i	-28	i
O=C(CN1C(=O)/C(=C2\SC(=S)N(CCS(=O)(=O)O)C2=O)c2ccccc21)Nc1cccc(Br)c1	i	i	i	i	58*	i
COCCNC(=O)/C(C#N)=C/c1c(N2CCN(C)CC2)nc2c(C)cccn2c1=O	i	i	i	i	-8	i
CCCCS(=O)(=O)N1CCCC(C(=O)NCC2CCCO2)C1 (configuration not stated)	i	85*	i	i	-4	i
Clc1ccc(SCCn2ccnc2)cc1	i	63*	i	i	6	i
c1ccc(CN2CCN(C3CCCSc4ccccc43)CC2)cc1 (configuration not stated)	i	i	i	i	/	i
Clc1ccc(OCCn2ccnc2)c(Cl)c1	i	i	i	i	10	14*
Cc1ccc(C(=O)COC(=O)CNC(=O)c2ccco2)cc1	i	i	i	i	-3	i
COc1ccc(N/C(C)=C2/C(=O)C(=O)N(CCO)C2c2ccc([N+](=O)[O-])cc2)cc1 (configuration not stated)	i	i	i	i	-2	137*
CCN(CC)CCNC(=O)c1cc2c(=O)n(C)c3ccccc3c2n1C	i	i	i	i	14	i
O=C(N/C(=C/c1ccccc1F)C(=O)N1CCCCC1)c1ccccc1	i	i	i	i	-28	i
OCC1(CCc2ccccc2)CCN(Cc2ccccc2Cl)CC1	i	69*	i	i	7	i
CCOC(=O)C1(Cc2cccc(F)c2)CCN(Cc2ccon2)CC1	i	i	i	i	-6	i
